MIC data for eight compounds are collected here from ChEMBL document CHEMBL1147968, “Novel lbeta-methylcarbapenems having cyclic sulfonamide moieties: synthesis and evaluation of in vitro antibacterial activity” (2007).

Common to all, as to type: functional
One test has as its system Pseudomonas aeruginosa. Kind of test: Antibacterial activity against Pseudomonas aeruginosa 5455 after 18 to 24 hrs by agar dilution method. The essentials: (§1)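 MICs were determined by agar dilution on test agar. An overnight tryptosoy broth culture was diluted in the same broth to about 10⁶ cells/mL and spotted with an inoculating device onto agar containing serial twofold dilutions of compound. Plates were incubated at 37 °C for 18–20 h, and the MIC was the lowest concentration with no visible growth.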

The test system of a further test is Streptococcus agalactiae. Kind of test: Antibacterial activity against Streptococcus agalactiae 32 after 18 to 24 hrs by agar dilution method. In a few lines: as §1
The next test concerns Acinetobacter baumannii. The test is described as follows: Antibacterial activity against Acinetobacter baumannii 2289 after 18 to 24 hrs by agar dilution method. In a few lines:
as §1

The test system of the next test is Escherichia coli. The test is described as follows: Antibacterial activity against Escherichia coli 04 after 18 to 24 hrs by agar dilution method. The essentials: as §1
The test system of another test is Klebsiella pneumoniae. The test is described as follows: Antibacterial activity against Klebsiella pneumoniae 523 after 18 to 24 hrs by agar dilution method. In a few lines:
as §1

In the next test the test system is Haemophilus influenzae. Kind of test: Antibacterial activity against Haemophilus influenzae 1210 after 18 to 24 hrs by agar dilution method. In a few lines: as §1
The test system of the next test is Streptococcus pyogenes. The test is described as follows: Antibacterial activity against Streptococcus pyogenes 9889 after 18 to 24 hrs by agar dilution method. The essentials: (§2)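 Agar dilution on test agar holding serial twofold dilutions of compound. Overnight tryptosoy broth cultures were diluted in the same broth to about 10⁶ cells/mL and spotted with an inoculating device. Plates were incubated at 37 °C for 18–20 h.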

For another test, the system named is Citrobacter freundii. The test is described as follows: Antibacterial activity against Citrobacter freundii 323 after 18 to 24 hrs by agar dilution method. In a few lines:
as §1

Another test concerns Enterobacter cloacae. The test is described as follows: Antibacterial activity against Enterobacter cloacae 34 after 18 to 24 hrs by agar dilution method. The essentials: as §1
For another test, the system named is Streptococcus pneumoniae. The test is described as follows: Antibacterial activity against Streptococcus pneumoniae 0025 after 18 to 24 hrs by agar dilution method. The essentials: as §1
The test system of a further test is Staphylococcus. Kind of test: Antibacterial activity against coagulase negative Staphylococcus after 18 to 24 hrs by agar dilution method. The essentials: as §2
A further test has as its system Enterococcus faecalis. Kind of test: Antibacterial activity against Enterococcus faecalis 2347 after 18 to 24 hrs by agar dilution method. The essentials:
as §1

For a further test, the system named is Serratia marcescens. The test is described as follows: Antibacterial activity against Serratia marcescens 3349 after 18 to 24 hrs by agar dilution method. In a few lines:
as §1

The next test relates to Staphylococcus aureus. The test is described as follows: Antibacterial activity against Staphylococcus aureus 1218 after 18 to 24 hrs by agar dilution method. In a few lines: as §1

SMILES strings stand for the structures. Values after ≈ are worked out from the molar mass of the structure shown.

For the compound `CC1CN(C[C@@H]2C[C@H](SC3=C(C(=O)O)N4C(=O)C([C@@H](C)O)C4[C@H]3C)CN2)S(=O)(=O)N1` (some centres not stated), the MIC with Pseudomonas aeruginosa worked out at 25 µg/mL (≈ 54.3 µM); in the test with Streptococcus agalactiae, 0.04 µg/mL (≈ 0.0868 µM); in the test with Acinetobacter baumannii, 25 µg/mL (≈ 54.3 µM); in the test on Escherichia coli, 0.198 µg/mL (≈ 0.43 µM); in the test with Klebsiella pneumoniae, 0.198 µg/mL (≈ 0.43 µM); in the test on Haemophilus influenzae, 12.5 µg/mL (≈ 27.1 µM). Also, the MIC was 0.04 µg/mL (≈ 0.0868 µM) against Streptococcus pyogenes; 0.198 µg/mL (≈ 0.43 µM) with Citrobacter freundii; 0.195 µg/mL (≈ 0.423 µM) in the test on Enterobacter cloacae; 0.04 µg/mL (≈ 0.0868 µM) against Streptococcus pneumoniae; 0.391 µg/mL (≈ 0.849 µM) against Staphylococcus; 25 µg/mL (≈ 54.3 µM) in the test with Enterococcus faecalis. The MIC in the test with Serratia marcescens was 0.195 µg/mL (≈ 0.423 µM); with Staphylococcus aureus, 25 µg/mL (≈ 54.3 µM).

As to `C[C@@H](O)C1C(=O)N2C(C(=O)O)=C(S[C@@H]3CN[C@H](CN4CC(C)(C)NS4(=O)=O)C3)[C@H](C)C12` (some centres not stated), the MIC against Pseudomonas aeruginosa came to 3.12 µg/mL (≈ 6.58 µM); against Streptococcus agalactiae it was 0.02 µg/mL (≈ 0.0421 µM); in the test on Acinetobacter baumannii, 12.5 µg/mL (≈ 26.3 µM); in the test with Escherichia coli, 0.049 µg/mL (≈ 0.103 µM); against Klebsiella pneumoniae, 0.049 µg/mL (≈ 0.103 µM); in the test on Haemophilus influenzae, 6.25 µg/mL (≈ 13.2 µM). The MIC against Streptococcus pyogenes was determined as 0.01 µg/mL (≈ 0.0211 µM); with Citrobacter freundii, 0.049 µg/mL (≈ 0.103 µM); in the test with Enterobacter cloacae, 0.098 µg/mL (≈ 0.206 µM); against Streptococcus pneumoniae, 0.02 µg/mL (≈ 0.0421 µM); with Staphylococcus, 0.098 µg/mL (≈ 0.206 µM); in the test on Enterococcus faecalis, 6.25 µg/mL (≈ 13.2 µM). The MIC was 0.049 µg/mL (≈ 0.103 µM) with Serratia marcescens and 3.12 µg/mL (≈ 6.57 µM) in the test on Staphylococcus aureus.

As to `CCN1CCN(C[C@@H]2C[C@H](SC3=C(C(=O)O)N4C(=O)C([C@@H](C)O)C4[C@H]3C)CN2)S1(=O)=O` (some centres not stated), the MIC in the test on Pseudomonas aeruginosa is 12.5 µg/mL (≈ 26.3 µM); in the test on Streptococcus agalactiae, 0.04 µg/mL (≈ 0.0843 µM); in the test with Acinetobacter baumannii, 25 µg/mL (≈ 52.7 µM); in the test on Escherichia coli it was 0.098 µg/mL (≈ 0.206 µM); with Klebsiella pneumoniae it was 0.198 µg/mL (≈ 0.417 µM); against Haemophilus influenzae, 12.5 µg/mL (≈ 26.3 µM). The MIC with Streptococcus pyogenes was 0.02 µg/mL (≈ 0.0421 µM); against Citrobacter freundii it was 0.098 µg/mL (≈ 0.206 µM); against Enterobacter cloacae it was 0.098 µg/mL (≈ 0.206 µM); in the test with Streptococcus pneumoniae it was 0.04 µg/mL (≈ 0.0843 µM); against Staphylococcus, 0.198 µg/mL (≈ 0.417 µM); against Enterococcus faecalis, 6.25 µg/mL (≈ 13.2 µM). Further, the MIC in the test on Serratia marcescens was 0.098 µg/mL (≈ 0.206 µM); against Staphylococcus aureus it was 25 µg/mL (≈ 52.7 µM).

As for `C[C@@H](O)C1C(=O)N2C(C(=O)O)=C(S[C@@H]3CN[C@H](CN4CCCNS4(=O)=O)C3)[C@H](C)C12` (some centres not stated), the MIC in the test on Pseudomonas aeruginosa was determined as 1.56 µg/mL (≈ 3.39 µM); against Streptococcus agalactiae, 0.01 µg/mL (≈ 0.0217 µM); in the test with Acinetobacter baumannii, 6.25 µg/mL (≈ 13.6 µM); in the test with Escherichia coli it was 0.049 µg/mL (≈ 0.106 µM); in the test on Klebsiella pneumoniae, 0.049 µg/mL (≈ 0.106 µM); with Haemophilus influenzae, 6.25 µg/mL (≈ 13.6 µM). Also, the MIC against Streptococcus pyogenes was found to be 0.01 µg/mL (≈ 0.0217 µM); against Citrobacter freundii it was 0.049 µg/mL (≈ 0.106 µM); with Enterobacter cloacae, 0.049 µg/mL (≈ 0.106 µM); in the test on Streptococcus pneumoniae, 0.02 µg/mL (≈ 0.0434 µM); in the test on Staphylococcus it was 0.098 µg/mL (≈ 0.213 µM); in the test with Enterococcus faecalis it was 6.25 µg/mL (≈ 13.6 µM). Moreover, the figures for the MIC in the test with Serratia marcescens and in the test on Staphylococcus aureus were 0.198 µg/mL (≈ 0.43 µM) and 6.25 µg/mL (≈ 13.6 µM), respectively.

With `C[C@@H](O)C1C(=O)N2C(C(=O)O)=C(S[C@@H]3CN[C@H](CN4CCN(Cc5ccccc5)S4(=O)=O)C3)[C@H](C)C12` (some centres not stated), the MIC worked out at 100 µg/mL (≈ 186 µM) against Pseudomonas aeruginosa; 0.02 µg/mL (≈ 0.0373 µM) in the test on Streptococcus agalactiae; 50 µg/mL (≈ 93.2 µM) against Acinetobacter baumannii; 0.195 µg/mL (≈ 0.363 µM) in the test with Escherichia coli; 0.781 µg/mL (≈ 1.46 µM) with Klebsiella pneumoniae; 12.5 µg/mL (≈ 23.3 µM) in the test on Haemophilus influenzae. Further, the MIC is 0.02 µg/mL (≈ 0.0373 µM) against Streptococcus pyogenes; 0.781 µg/mL (≈ 1.46 µM) against Citrobacter freundii; 0.781 µg/mL (≈ 1.46 µM) with Enterobacter cloacae; 0.025 µg/mL (≈ 0.0466 µM) in the test with Streptococcus pneumoniae; 0.098 µg/mL (≈ 0.183 µM) in the test on Staphylococcus; 3.12 µg/mL (≈ 5.81 µM) with Enterococcus faecalis. The MIC came out at 6.25 µg/mL (≈ 11.6 µM) against Serratia marcescens and 3.12 µg/mL (≈ 5.81 µM) in the test with Staphylococcus aureus.

Turning to `C[C@@H](O)C1C(=O)N2C(C(=O)O)=C(S[C@@H]3CN[C@H](CN4CCOS4(=O)=O)C3)[C@H](C)C12` (some centres not stated), the MIC in the test with Pseudomonas aeruginosa amounted to 12.5 µg/mL (≈ 27.9 µM); with Streptococcus agalactiae, 0.02 µg/mL (≈ 0.0447 µM); in the test with Acinetobacter baumannii, 12.5 µg/mL (≈ 27.9 µM); against Escherichia coli, 0.049 µg/mL (≈ 0.109 µM); against Klebsiella pneumoniae, 0.098 µg/mL (≈ 0.219 µM); with Haemophilus influenzae, 6.25 µg/mL (≈ 14 µM). In addition, the MIC in the test on Streptococcus pyogenes is 0.02 µg/mL (≈ 0.0447 µM); against Citrobacter freundii, 0.195 µg/mL (≈ 0.436 µM); against Enterobacter cloacae it was 0.098 µg/mL (≈ 0.219 µM); in the test with Streptococcus pneumoniae, 0.013 µg/mL (≈ 0.029 µM); in the test on Staphylococcus it was 0.098 µg/mL (≈ 0.219 µM); in the test on Enterococcus faecalis, 6.25 µg/mL (≈ 14 µM). Also, the MIC worked out at 0.198 µg/mL (≈ 0.442 µM) with Serratia marcescens and 3.12 µg/mL (≈ 6.97 µM) in the test with Staphylococcus aureus.

`C[C@@H](O)C1C(=O)N2C(C(=O)O)=C(S[C@@H]3CN[C@H](CN4CCNS4(=O)=O)C3)[C@H](C)C12` (some centres not stated): the MIC was 0.781 µg/mL (≈ 1.75 µM) against Pseudomonas aeruginosa; 0.02 µg/mL (≈ 0.0448 µM) in the test with Streptococcus agalactiae; 12.5 µg/mL (≈ 28 µM) in the test on Acinetobacter baumannii; 0.049 µg/mL (≈ 0.11 µM) with Escherichia coli; 0.049 µg/mL (≈ 0.11 µM) against Klebsiella pneumoniae; 6.25 µg/mL (≈ 14 µM) in the test with Haemophilus influenzae. For the same compound, the MIC with Streptococcus pyogenes stood at 0.01 µg/mL (≈ 0.0224 µM); in the test with Citrobacter freundii, 0.049 µg/mL (≈ 0.11 µM); in the test with Enterobacter cloacae it was 0.049 µg/mL (≈ 0.11 µM); in the test with Streptococcus pneumoniae, 0.02 µg/mL (≈ 0.0448 µM); in the test with Staphylococcus it was 0.098 µg/mL (≈ 0.219 µM); in the test on Enterococcus faecalis, 6.25 µg/mL (≈ 14 µM). The MIC was found to be 0.049 µg/mL (≈ 0.11 µM) against Serratia marcescens and 3.12 µg/mL (≈ 6.99 µM) in the test with Staphylococcus aureus.

With `C[C@@H](O)C1C(=O)N2C(C(=O)O)=C(S[C@@H]3CN[C@H](CN4CCN(C)S4(=O)=O)C3)[C@H](C)C12` (some centres not stated), the MIC was 3.12 µg/mL (≈ 6.78 µM) with Pseudomonas aeruginosa; 0.02 µg/mL (≈ 0.0434 µM) in the test on Streptococcus agalactiae; 12.5 µg/mL (≈ 27.1 µM) in the test with Acinetobacter baumannii; 0.049 µg/mL (≈ 0.106 µM) against Escherichia coli; 0.098 µg/mL (≈ 0.213 µM) against Klebsiella pneumoniae; 6.25 µg/mL (≈ 13.6 µM) in the test on Haemophilus influenzae. Also, the MIC against Streptococcus pyogenes was 0.02 µg/mL (≈ 0.0434 µM); against Citrobacter freundii, 0.049 µg/mL (≈ 0.106 µM); in the test on Enterobacter cloacae, 0.049 µg/mL (≈ 0.106 µM); in the test on Streptococcus pneumoniae, 0.02 µg/mL (≈ 0.0434 µM); with Staphylococcus, 0.098 µg/mL (≈ 0.213 µM); against Enterococcus faecalis it was 6.25 µg/mL (≈ 13.6 µM). For the same compound, the MIC against Serratia marcescens is 0.098 µg/mL (≈ 0.213 µM); against Staphylococcus aureus it was 12.5 µg/mL (≈ 27.1 µM).
